Results published in ChEMBL document CHEMBL3286182, “4-aminoquinolone piperidine amides: noncovalent inhibitors of DprE1 with long residence time and potent antimycobacterial activity” (J Med Chem, 2014).
In brackets after ≈: the same amount, converted by molar mass. Activity calls are given as the source filed them. The calls are words filed in the database; no cut-off is given here.

Legend:
[1] = Inhibition of Mycobacterium smegmatis recombinant DprE1 using farnesylphosphoryl-beta-D-ribofuranose as substrate assessed as conversion of amplex red to resorufin after 30 mins; design: species or system Mycolicibacterium smegmatis
Procedure, shortened: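 Msm DprE1 (thioredoxin-6His fusion of Msm Rv3790) at 75 nM, preincubated 30 min with 10 μM FAD. Buffer: 50 mM glycylglycine pH 8.5, 200 mM potassium glutamate, 0.002% Brij-35, 2% DMSO, 25 °C. Started with 300 μM farnesylphosphoryl-β-D-ribofuranose, 0.01 mg/mL HRP and 50 μM Amplex Red.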

[2] = test system: Mycobacterium tuberculosis; assay: Antimycobacterial activity against Mycobacterium tuberculosis H37Rv after 5 days by standard microdilution method; assay type: functional; details: 120 h
[3] = test system: Pseudomonas aeruginosa; assay: Antimicrobial activity against Pseudomonas aeruginosa ARC546 at 100 uM; assay type: functional, organism-based
Procedure, shortened: (§1)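 Nonmycobacterial panel of Candida albicans, Gram-negative and Gram-positive pathogens.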

[4] = test system: Mycolicibacterium smegmatis; assay: Antimicrobial activity against Mycobacterium smegmatis ATCC 607 at 100 uM; assay type: functional, organism-based
[5] = test system: Haemophilus influenzae; assay: Antimicrobial activity against Haemophilus influenzae ARC158 at 100 uM; assay type: functional, organism-based; procedure, shortened: as §1
[6] = test system: Mycobacterium tuberculosis; assay: Antimycobacterial activity against Mycobacterium tuberculosis H37Rv under hypoxic condition after 6 days by resazurin assay; assay type: functional
[7] = test system: Pseudomonas aeruginosa; assay: Antimicrobial activity against Pseudomonas aeruginosa ARC545 at 100 uM; assay type: functional, organism-based; procedure, shortened: as §1
[8] = test system: Streptococcus pneumoniae; assay: Antimicrobial activity against Streptococcus pneumoniae ARC548 at 100 uM; assay type: functional, organism-based; procedure, shortened: as §1
[9] = test system: Haemophilus influenzae; assay: Antimicrobial activity against Haemophilus influenzae ARC446 at 100 uM; assay type: functional, organism-based; procedure, shortened: as §1
[10] = test system: Klebsiella pneumoniae; assay: Antimicrobial activity against Klebsiella pneumoniae ARC1865 at 100 uM; assay type: functional, organism-based; procedure, shortened: as §1
[11] = test system: Staphylococcus aureus; assay: Antimicrobial activity against Staphylococcus aureus ARC517 at 100 uM; assay type: functional, organism-based; procedure, shortened: as §1
[12] = test system: Candida albicans; assay: Antimicrobial activity against Candida albicans ARC527 at 100 uM; assay type: functional, organism-based; procedure, shortened: as §1
[13] = test system: Escherichia coli; assay: Antimicrobial activity against Escherichia coli ARC523 at 100 uM; assay type: functional, organism-based; procedure, shortened: as §1
[14] = test system: Escherichia coli; assay: Antimicrobial activity against Escherichia coli ARC524 at 100 uM; assay type: functional, organism-based; procedure, shortened: as §1
[15] = test system: Mycolicibacterium smegmatis; assay: Antimicrobial activity against Mycobacterium smegmatis mc2155 at 100 uM; assay type: functional, organism-based; details: str. MC2 155

| Structure (SMILES) | IC50 [1] [nM] | MIC [2] [µM] | Activity [3] | Activity [4] | Activity [5] | Activity [6] | Activity [7] | Activity [8] | Activity [9] | Activity [10] | Activity [11] | Activity [12] | Activity [13] | Activity [14] | Activity [15] |
| --- | --- | --- | --- | --- | --- | --- | --- | --- | --- | --- | --- | --- | --- | --- | --- |
| C[C@H]1C[C@H](Nc2cc(=O)[nH]c3ccccc23)CCN1C(=O)c1cnn(C)c1Cl | 26 | 12.5 (≈ 5 µg/mL) |  |  |  |  |  |  |  |  |  |  |  |  |  |
| Cc1c(C(=O)N2CCC(Nc3cc(=O)[nH]c4ccc(F)cc34)CC2)nnn1C | 11 | 3.5 (≈ 1.35 µg/mL) | inactive | inactive | inactive | inactive | inactive | inactive | inactive | inactive | inactive | inactive | inactive | inactive | inactive |
| CCn1c(=O)cc(NC2CCN(C(=O)c3cnn(C)c3Cl)CC2)c2ccccc21 | > 100000 | > 100 | inactive | inactive | inactive | inactive | inactive | inactive | inactive | inactive | inactive | inactive | inactive | inactive | inactive |
| CCn1ncc(C(=O)N2CCC(Nc3cc(=O)[nH]c4ccc(F)cc34)CC2)c1Cl | 45 | 12.5 (≈ 5.22 µg/mL) | inactive | inactive | inactive | inactive | inactive | inactive | inactive | inactive | inactive | inactive | inactive | inactive | inactive |
| CC(C)n1ncc(C(=O)N2CCC(Nc3cc(=O)[nH]c4ccccc34)CC2)c1Cl | 7000 | 100 (≈ 41.4 µg/mL) | inactive | inactive | inactive | inactive | inactive | inactive | inactive | inactive | inactive | inactive | inactive | inactive | inactive |
| C[C@H]1C[C@@H](Nc2cc(=O)[nH]c3ccccc23)CCN1C(=O)c1cnn(C)c1Cl | > 10000 | > 200 |  |  |  |  |  |  |  |  |  |  |  |  |  |
| Cn1ncc(C(=O)N2CCC(Nc3cc(=O)[nH]c4ccc(F)cc34)CC2)c1C(F)(F)F | 21 | 6.2 (≈ 2.71 µg/mL) | inactive | inactive | inactive | inactive | inactive | inactive | inactive | inactive | inactive | inactive | inactive | inactive | inactive |
| Cn1ncc(C(=O)N2CCC(Nc3cc(-c4ccccc4)[nH]c(=O)c3)CC2)c1Cl | 3000 | 50 (≈ 20.6 µg/mL) |  |  |  |  |  |  |  |  |  |  |  |  |  |
| Cn1ncc(C(=O)N2CCC(Nc3cc(=O)n(C)c4cc(F)c(F)cc34)CC2)c1Cl | 20 | 3.1 (≈ 1.35 µg/mL) | inactive | inactive | inactive | inactive | inactive | inactive | inactive | inactive | inactive | inactive | inactive | inactive | inactive |
| Cn1ncc(C(=O)N2[C@@H]3CC[C@H]2C[C@@H](Nc2cc(=O)n(C)c4ccc(F)cc24)C3)c1Cl | 12 | 0.25 (≈ 0.111 µg/mL) |  |  |  |  |  |  |  |  |  |  |  |  |  |
| Cc1onc(C(=O)N2CCC(Nc3cc(=O)[nH]c4ccc(F)cc34)CC2)c1C | < 6 | 6.2 (≈ 2.38 µg/mL) | inactive | inactive | inactive | inactive | inactive | inactive | inactive | inactive | inactive | inactive | inactive | inactive | inactive |
| Cn1ncc(C(=O)N2CC(Nc3cc(=O)[nH]c4ccccc34)C2)c1Cl | 1800 | 50 (≈ 17.9 µg/mL) |  |  |  |  |  |  |  |  |  |  |  |  |  |
| Cn1ncc(C(=O)N2CCC(Nc3cc(=O)[nH]c4ccccc34)C2)c1Cl (stereo not drawn) | 4700 | > 200 |  |  |  |  |  |  |  |  |  |  |  |  |  |
| Cc1onc(C(=O)N2CCC(Nc3cc(=O)[nH]c4cc(F)c(F)cc34)CC2)c1C | 18 | 0.2 (≈ 0.0805 µg/mL) | inactive | inactive | inactive | inactive | inactive | inactive | inactive | inactive | inactive | inactive | inactive | inactive | inactive |
| Cn1cc(C(=O)N2CCC(Nc3cc(=O)[nH]c4ccccc34)CC2)cn1 | 2200 | 140 (≈ 49.2 µg/mL) | inactive | inactive | inactive | inactive | inactive | inactive | inactive | inactive | inactive | inactive | inactive | inactive | inactive |
| Cn1ncc(C(=O)N2CCC(Nc3cc(=O)[nH]c4cc(F)ccc34)CC2)c1Cl | 7 | 3.1 (≈ 1.25 µg/mL) | inactive | inactive | inactive | inactive | inactive | inactive | inactive | inactive | inactive | inactive | inactive | inactive | inactive |
| CN(c1cc(=O)[nH]c2ccccc12)C1CCN(C(=O)c2cnn(C)c2Cl)CC1 | 18000 | > 250 | inactive | inactive | inactive | inactive | inactive | inactive | inactive | inactive | inactive | inactive | inactive | inactive | inactive |
| Cn1ncc(C(=O)N2[C@@H]3CC[C@H]2C[C@H](Nc2cc(=O)[nH]c4ccc(F)cc24)C3)c1Cl | 43000 | > 200 |  |  |  |  |  |  |  |  |  |  |  |  |  |
| Cn1ncc(C(=O)N2CCC(Nc3n[nH]c4ccc(F)cc34)CC2)c1Cl | 113 | > 100 |  |  |  |  |  |  |  |  |  |  |  |  |  |
| Cn1ncc(C(=O)N2CCC(Nc3cc(=O)[nH]c4c(F)c(F)ccc34)CC2)c1Cl | 9 | 1.6 (≈ 0.675 µg/mL) | inactive | inactive | inactive | inactive | inactive | inactive | inactive | inactive | inactive | inactive | inactive | inactive | inactive |
| Cn1ncc(C(=O)N2[C@@H]3CC[C@H]2C[C@@H](Nc2cc(=O)[nH]c4cc(F)c(F)cc24)C3)c1Cl | 9 | 0.06 (≈ 0.0269 µg/mL) |  |  |  |  |  |  |  |  |  |  |  |  |  |
| Cn1ncc(C(=O)N2CCC(Nc3cnnc4ccccc34)CC2)c1Cl | > 10000 | > 200 |  |  |  |  |  |  |  |  |  |  |  |  |  |
| COc1cc(NC2CCN(C(=O)c3cnn(C)c3Cl)CC2)c2ccccc2n1 | 78000 | > 200 |  |  |  |  |  |  |  |  |  |  |  |  |  |
| Cn1ncc(C(=O)N2[C@@H]3CC[C@H]2C[C@@H](Nc2cc(-c4ccccc4)[nH]c(=O)c2)C3)c1Cl | 53 | 1.6 (≈ 0.701 µg/mL) |  |  |  |  |  |  |  |  |  |  |  |  |  |
| Cc1onc(C(=O)N2[C@@H]3CC[C@H]2C[C@@H](Nc2cc(=O)[nH]c4cc(F)c(F)cc24)C3)c1C | 7 | 0.06 (≈ 0.0257 µg/mL) |  |  |  |  |  |  |  |  |  |  |  |  |  |
| Cn1ncc(C(=O)N2[C@@H]3CC[C@H]2C[C@@H](Nc2cc(=O)n(C)c4cc(F)c(F)cc24)C3)c1Cl | 8 | 0.12 (≈ 0.0554 µg/mL) |  |  |  |  |  |  |  |  |  |  |  |  |  |
